Results of several laboratories.
Lines come from different studies, so protocols differ.
Cell line: A498
Effect on: cell growth or viability

COc1ccc(C(=O)/C=C/c2ccc3ccccc3c2)cc1S(N)(=O)=O  GI50 (SRB; 48 h): 14500 nM
S=C([S][Au-][P+](CCCCCC[P+]([Au-][S]C(=S)n1cccn1)(c1ccccc1)c1ccccc1)(c1ccccc1)c1ccccc1)n1cccn1  GI50: 1010 nM
COc1cc(Nc2nccc(-c3cnn4nc(OC)ccc34)n2)cc(C(F)(F)F)c1  IC50 (ATP luminescence): 430 nM
COc1cc(-c2ccc(-c3ccc(C(=N)N)nc3)s2)cc(OC)c1OC  GI50: 4910 nM
COc1cccc(Oc2ccccc2NC(=O)CNC(=O)c2cccc3ccccc23)c1  GI50 (SRB; 48 h): 115 nM
COc1ccc(C(=O)/C=C/c2cccc3ccccc23)cc1S(N)(=O)=O  inhibition (SRB; 10 µM): -7%
CC(C)C[C@H](NC(=O)[C@H](Cc1ccccc1)NC(=O)c1cnccn1)B(O)O  IC50 (ATP luminescence): 7.7 nM
CCC(=O)Nc1cc(Nc2cc(NC3CC3)n3ncc(C#N)c3n2)ccc1C  IC50 (ATP luminescence; 72 h): 1800 nM
Cc1cc(C)n(C(=S)[S][Au][PH](CCCCCC[PH]([Au][S]C(=S)n2nc(C)cc2C)(c2ccccc2)c2ccccc2)(c2ccccc2)c2ccccc2)n1  GI50: 384 nM
